Measurements taken from ChEMBL document CHEMBL1156841, “Carbonic anhydrase activators: activation of the beta-carbonic anhydrases from the pathogenic fungi Candida albicans and Cryptococcus neoformans with amines and amino acids” (Bioorg Med Chem, 2010).

Legend:
[1] = target: T1, Carbonic anhydrase 2 (Cryptococcus neoformans) (UniProt Q3I4V7); assay: Activation of Cryptococcus neoformans beta-carbonic anhydrase Can2 by stopped flow CO2 hydration assay
T1 sequence (whole entry): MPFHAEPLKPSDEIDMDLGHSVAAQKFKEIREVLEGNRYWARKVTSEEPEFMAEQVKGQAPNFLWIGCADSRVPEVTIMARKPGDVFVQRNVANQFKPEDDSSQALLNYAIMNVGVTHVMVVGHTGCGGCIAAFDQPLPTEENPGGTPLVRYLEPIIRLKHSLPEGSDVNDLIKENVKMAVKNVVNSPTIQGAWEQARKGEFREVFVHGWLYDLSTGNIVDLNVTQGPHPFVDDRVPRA
Outline: (§1)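 Recombinant enzyme (prepared as in earlier work) preincubated with activator 15 min at room temperature. Stopped-flow CO2 hydration at 25 °C followed for 10 s, read with phenol red (0.2 mM) at 557 nm. Buffer was 20 mM Tris pH 8.3 with 20 mM NaClO4. CO2 ranged 1.7–17 mM. Initial velocity came from at least six traces of the first 5–10% of reaction, with the uncatalyzed rate subtracted. KA was fitted from activation versus activator concentration, using dilutions from a 10 mM aqueous stock. Mean of at least three determinations.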

[2] = target: T2, Carbonic anhydrase (Candida albicans (strain SC5314 / ATCC MYA-2876) (Yeast)) (UniProt Q5AJ71); assay: Activation of Candida albicans beta-carbonic anhydrase Nce103 by stopped flow CO2 hydration assay; outline: as §1
T2 sequence (whole entry): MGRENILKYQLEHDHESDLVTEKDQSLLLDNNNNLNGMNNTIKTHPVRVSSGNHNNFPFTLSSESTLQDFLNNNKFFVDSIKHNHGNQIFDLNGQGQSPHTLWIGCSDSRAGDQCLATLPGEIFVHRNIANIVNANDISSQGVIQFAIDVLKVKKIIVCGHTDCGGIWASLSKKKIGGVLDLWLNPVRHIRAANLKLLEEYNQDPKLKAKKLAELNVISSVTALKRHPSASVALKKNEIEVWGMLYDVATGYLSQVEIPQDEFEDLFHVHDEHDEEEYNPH

[3] = substrate: NCCc1c[nH]cn1; conditions: Candida albicans; 10 uM
[4] = substrate: NCCc1c[nH]cn1; conditions: Candida albicans
[5] = substrate: NCCc1c[nH]cn1; conditions: Cryptococcus neoformans; 10 uM
[6] = substrate: NCCc1c[nH]cn1; conditions: Cryptococcus neoformans

Row | Molecule | KA [1] | KA [2] | other results
1 | N[C@@H](Cc1ccc(O)c(O)c1)C(=O)O | 43.3 µM | 0.96 µM | 
2 | NCCN1CCOCC1 | 40.1 µM | 25.4 µM | 
3 | NCCc1ccccn1 | 46.3 µM | 30.2 µM | 
4 | N[C@H](Cc1c[nH]c2ccccc12)C(=O)O | 42.1 µM | 43 µM | 
5 | Nc1ccc(C[C@H](N)C(=O)O)cc1 | 30.4 µM | 23.7 µM | 
6 | NCCN1CCNCC1 | 44.9 µM | 17.3 µM | 
7 | N[C@@H](Cc1c[nH]c2ccccc12)C(=O)O | 28.7 µM | 19.2 µM | 
8 | N[C@H](Cc1ccc(O)c(O)c1)C(=O)O | 35.1 µM | 2.5 µM | 
9 | N[C@H](Cc1ccccc1)C(=O)O | 45.2 µM | 8.4 µM | 
10 | NCc1ccccn1 | 47 µM | 29.1 µM | 
11 | CNC[C@@H](O)c1ccc(O)c(O)c1 | 32.8 µM | 13.2 µM | 
12 | N[C@@H](Cc1ccc(O)cc1)C(=O)O | 29.5 µM | 46.1 µM | 
13 | N[C@@H](Cc1c[nH]cn1)C(=O)O | 45 µM | 24.1 µM | 
14 | NCCc1c[nH]cn1 | 33.2 µM | 18.4 µM | 
15 | N[C@H](Cc1c[nH]cn1)C(=O)O | 47.2 µM | 19.5 µM | 
16 | NCCc1ccc(O)c(O)c1 | 34.6 µM | 18.5 µM | 
17 | N[C@@H](Cc1ccccc1)C(=O)O | 44.1 µM | 15.5 µM | 
18 | NCCc1c[nH]c2ccc(O)cc12 | 46.7 µM | 28.6 µM | 
19 | Carbonic anhydrase (Candida albicans (strain SC5314 / ATCC MYA-2876) (Yeast)), Q5AJ71 (protein) MGRENILKYQLEHDHESDLVTEKDQSLLLDNNNNLNGMNNTIKTHPVRVSSGNHNNFPFTLSSESTLQDFLNNNKFFVDSIKHNHGNQIFDLNGQGQSPHTLWIGCSDSRAGDQCLATLPGEIFVHRNIANIVNANDISSQGVIQFAIDVLKVKKIIVCGHTDCGGIWASLSKKKIGGVLDLWLNPVRHIRAANLKLLEEYNQDPKLKAKKLAELNVISSVTALKRHPSASVALKKNEIEVWGMLYDVATGYLSQVEIPQDEFEDLFHVHDEHDEEEYNPH |  |  | kcat [3]: 20.1 ×10⁵ /s; Km [4]: 8.2 mM; kcat [4]: 8 ×10⁵ /s
20 | Carbonic anhydrase 2 (Cryptococcus neoformans), Q3I4V7 (protein) MPFHAEPLKPSDEIDMDLGHSVAAQKFKEIREVLEGNRYWARKVTSEEPEFMAEQVKGQAPNFLWIGCADSRVPEVTIMARKPGDVFVQRNVANQFKPEDDSSQALLNYAIMNVGVTHVMVVGHTGCGGCIAAFDQPLPTEENPGGTPLVRYLEPIIRLKHSLPEGSDVNDLIKENVKMAVKNVVNSPTIQGAWEQARKGEFREVFVHGWLYDLSTGNIVDLNVTQGPHPFVDDRVPRA |  |  | kcat [5]: 6.8 ×10⁵ /s; Km [6]: 9 mM; kcat [6]: 3.9 ×10⁵ /s
